Measurements: PMC9464755 (Advances in Therapy, 2022)
In brackets after ≈: the same amount, converted by molar mass. Where two headings read alike, the source gives them in different places.

Key:
[1] = cited from earlier work
[2] = cited from earlier work; remark: listed apart in the source
[3] = system: cytochrome P450 (CYP) 3A4; conditions: in vitro study; cited from earlier work
[4] = once-daily administration; cited from earlier work
[5] = healthy subjects; cited from earlier work
[6] = Steady-state pharmacokinetics of lazertinib with; type: in vivo, human; conditions: for CD15, arithmetic mean: 240 mg once daily; for DNAUCss, arithmetic mean / DNCmax,ss, arithmetic mean / DNCD15, arithmetic mean: 40–320 mg once daily; for DNAUCss, arithmetic mean / DNCmax,ss, arithmetic mean: steady state
Method in brief: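 NSCLC patients dosed once daily, fasting, in 21-day cycles. AUCss and Cmax,ss came from non-compartmental analysis using actual sampling times over the dosing interval after the 22nd dose (cycle 2 day 1). CD15 is the trough before the 15th dose. Groups were compared using dose-normalized values within the dose-proportional range, plus raw values at 240 mg. Analysis was ANOVA on log-transformed values with group as fixed effect; geometric mean ratios with 90% CI.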

[7] = cited from earlier work; remark: listed apart in the source
[8] = co-administered with omeprazole or ranitidine
[9] = co-administered with ranitidine (an H2RA)

O=C(c1ccc(F)c(F)c1Nc1ccc(I)cc1F)N1CC(O)([C@@H]2CCCCN2)C1 [cobimetinib]
Effect of rabeprazole on exposure ([1]; fed and fasted conditions): did not result in a statistically significant effect | Fold less solubility ([2]; pH 6.4 compared to pH 1.9): 100 fold

C[C@@H](Oc1cc(-c2cnn(C3CCNCC3)c2)cnc1N)c1c(Cl)ccc(F)c1Cl [crizotinib]
Effect of esomeprazole on pharmacokinetics [1]: no clinically significant effect | Solubility ([2]; pH 1.6): > 10000 µg/mL | Solubility ([2]; pH 7.7): 100 µg/mL (≈ 0.222 mM)

C#Cc1cccc(Nc2ncnc3cc(OCCOC)c(OCCOC)cc23)c1 [erlotinib]
AUC decreased by [1, 8]: 30–45% | Cmax decreased by [1, 8]: 50–60%

COc1cc2ncnc(Nc3ccc(F)c(Cl)c3)c2cc1OCCCN1CCOCC1 [gefitinib]
AUC decreased to [1, 9]: 45% | Cmax decreased to [1, 9]: 70%

C=CC(=O)Nc1cc(Nc2nccc(-n3cc(CN(C)C)c(-c4ccccc4)n3)n2)c(OC)cc1N1CCOCC1 [lazertinib, Lazertinib]
Metabolizing enzyme [3]: predominantly metabolized by cytochrome P450 (CYP) 3A4 | Time to reach steady state [4]: ≤ 15 days | Effect of a high-fat meal on the pharmacokinetics [5]: did not significantly affect | Reduction of exposure by ARAs at the steady state ([6]; ARA group versus non-ARA group): approximately 10% | Effect of co-administered ARAs on the steady state pharmacokinetics ([6]; ARA group versus non-ARA group, all p values > 0.05): did not significantly affect | CD15, arithmetic mean ([6]; ARA group, trough day 15 of cycle 1, n=10): 159.01 (62.4%) ng/mL | DNAUCss, arithmetic mean ([6]; ARA group, n=19): 25.51 (59.9%) h·ng/mL/mg | DNCmax,ss, arithmetic mean ([6]; ARA group, n=19): 1.97 (50.1%) ng/mL/mg | DNCD15, arithmetic mean ([6]; ARA group, trough day 15 of cycle 1, n=23): 0.66 (62.1%) ng/mL/mg | CD15, arithmetic mean ([6]; Non-ARA group, trough day 15 of cycle 1, n=115): 175.70 (59.4%) ng/mL | DNAUCss, arithmetic mean ([6]; Non-ARA group, n=105): 27.61 (42.9%) h·ng/mL/mg | DNCmax,ss, arithmetic mean ([6]; Non-ARA group, n=105): 2.14 (44.3%) ng/mL/mg | DNCD15, arithmetic mean ([6]; Non-ARA group, trough day 15 of cycle 1, n=203): 0.72 (63.4%) ng/mL/mg | Solubility in aqueous media ([7]; between pH 5.0 and 6.0): solubility decreasing | Solubility in aqueous media ([7]; pH 1.2–4.0): soluble | Solubility in aqueous media ([7]; pH 7.0–8.0): practically insoluble

COC(=O)c1ccc2c(c1)NC(=O)/C2=C(\Nc1ccc(N(C)C(=O)CN2CCN(C)CC2)cc1)c1ccccc1 [nintedanib]
Effect of PPI or H2RA on exposure [1]: neither PPI nor H2RA affected | pH-dependent solubility profile [2]: increased solubility at acidic pH < 3

Cc1ccc(C(=O)Nc2ccc(CN3CCN(C)CC3)c(C(F)(F)F)c2)cc1C#Cc1cnc2cccnn12 [ponatinib]
Effect of lansoprazole on exposure [1]: did not have a clinically significant effect
